Assay results of several laboratories.
Protocols differ between the studies behind these lines.
JAK1 JH2: Tyrosine-protein kinase JAK1, JH2 (JAK1, Homo sapiens, UniProt P23458)
JAK1 JH1: Tyrosine-protein kinase JAK1, JH1 (JAK1, Homo sapiens, UniProt P23458)
JAK1: Tyrosine-protein kinase JAK1 (JAK1, Homo sapiens, UniProt P23458)

| Compound | target | assay | system | conditions | endpoint | value |
| --- | --- | --- | --- | --- | --- | --- |
| Nc1ncnc2occ(-c3ccc(NC(=O)Nc4cc(C(F)(F)F)ccc4F)cc3)c12 | JAK1 JH2 | cell-free assay, inhibitor |  | 20 µM | remaining signal | 67% |
| Cc1cnc(NC2CCOCC2)nc1-n1cnc(C(=O)NC(CN)c2cc(F)cc(Cl)c2)c1 (stereo not shown) | JAK1 JH1 | enzyme activity, inhibitor, radiometric |  | 1 µM | remaining activity | 93% |
| Cc1sc(C(=O)NC2COC2)cc1-n1cc(NC(=O)Nc2c(F)cccc2Cl)cn1 | JAK1 | enzyme activity, inhibitor |  | 10 µM | remaining activity | 72.2% |
| c1nc2c(Nc3ccc4c(c3)OCCO4)nc(Nc3ccc4c(c3)OCCO4)nc2[nH]1 | JAK1 JH2 | enzyme activity, inhibitor |  | 10 µM | activity vs control | 2.5% |
| CC1CCCN1c1nccc(-c2cnn3ncccc23)n1 (stereo not shown) | JAK1 | binding |  | 1 µM | remaining binding | 100% |
| COc1cc2c(Nc3ccc(Br)cc3F)ncnc2cc1OCC1CCN(C)CC1 | JAK1 | cell-free assay |  | 0.5 µM | remaining signal | 99.1% |
| CCOc1cc(-c2nncn2C)ccc1Nc1ncc2cc(C)nc(NCC(C)(C)C)c2n1 | JAK1 | enzyme activity, inhibitor, FRET |  | 1 µM | inhibition | < 15% |
| CN(C)C1CCN(CC#Cc2nn(C3CCCC3)c3nc(NCc4ccccc4)ncc23)C1 (stereo not shown) | JAK1 | enzyme activity, inhibitor, FRET |  | 1 µM | inhibition | 0% |
| CNc1cc(Oc2cc(C(=O)Nc3cc(N4CCN(C)CC4)cc(C(F)(F)F)c3)ccc2C)ncn1 | JAK1 JH2 | target engagement in cells, inhibitor, chemoproteomics | Huh-7 | 1 µM | inhibition | -25.7% |
| Cc1cc(NC(=O)c2cccc3cc(-c4cccc5[nH]nc(N)c45)ccc23)ccc1F | JAK1 JH1 | enzyme activity, inhibitor |  | 0.1 µM | activity vs control | 105% |
| CN(C)C(=O)Cn1cc(-c2nc(C3(c4ccc(-c5cnc(N)nc5)cc4)CC3)no2)cn1 | JAK1 JH2 | cell-free assay, competition with immobilised ligand |  | 1 µM | remaining binding | 100% |
| CN(CCCC(F)(F)F)c1nccc(-c2cnn3ncccc23)n1 | JAK1 JH1 | cell-free assay, competition with immobilised ligand |  | 1 µM | remaining binding | 100% |
| CN(c1ccnc(CNc2nc(Nc3ccc4c(c3)CC(=O)N4)ncc2C(F)(F)F)n1)S(C)(=O)=O | JAK1 JH1 | cell-free assay, competition with immobilised ligand |  | 1 µM | remaining binding | 94% |
| N#CCCc1ccc2c(c1)-c1[nH]c3ccc([N+](=O)[O-])cc3c1CC(=O)N2 | JAK1 | cell-free assay |  | 0.5 µM | remaining signal | 91.9% |
| O=c1nc(-c2ccccn2)sc2ccccc12 | JAK1 JH2 | binding, competition with immobilised ligand |  | 1 µM | remaining binding | 86% |
| CN1CC(Oc2cnc(C#N)cc2-c2ccn3nc(NC(=O)C4CC4)cc3c2)C1 | JAK1 | enzyme activity, inhibitor |  | 1 µM | inhibition | -10% |
| CS(=O)(=O)NCC[C@H](NC(=O)c1cncc2c1cnn2-c1ccc(F)cc1)c1ccnc(S(C)(=O)=O)c1 | JAK1 JH1 | cell-free assay, competition with immobilised ligand |  | 1 µM | remaining binding | 96% |
| Cc1ccc(NC(=O)c2ccc(C)c(C(F)(F)F)c2)cc1C#Cc1nn(C2CCC(O)CC2)c2ncnc(N)c12 (stereo not shown) | JAK1 JH1 | cell-free assay |  | 10 µM | remaining signal | 3% |
| O=C(NCc1ncc(C(F)(F)F)cc1Cl)c1ccc2c(c1)C1(CCS(=O)(=O)CC1)[C@@H](C1CC1)N2S(=O)(=O)c1ccc(F)cc1 | JAK1 JH2 | cell-free assay, competition with immobilised ligand |  | 1 µM | remaining binding | 85% |
| CC(C)(C)c1nc(-c2cccc(NS(=O)(=O)c3c(F)cccc3F)c2F)c(-c2ccnc(N)n2)s1 | JAK1 | enzyme activity, inhibitor, radiometric |  | 1 µM | remaining activity | 84% |
| c1cnn2ncc(-c3ccnc(N4CCC45COC5)n3)c2c1 | JAK1 JH1 | cell-free assay |  | 1 µM | remaining signal | 95% |
| CC1=C(C#N)[C@@H](c2ccc3[nH]nc(C)c3c2)C(C#N)=C(c2ccc(Cl)cc2)N1 | JAK1 JH2 | cell-free assay, competition with immobilised ligand |  | 1 µM | remaining binding | 38.2% |
